Most compounds without a hit are left out; they make up all but 27% or so of the library.
HIV Rev-RRE inh: HIV Rev-RRE protein-RNA interaction inhibition. P05866. Rev peptide-RRE RNA binding, FRET. inhibition, % at 8 µM. 97,000 compounds, 0.79% hits. AID 704;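 active = inhibition above the screen-wide mean plus 3 SD, cut at about 35% in these data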
Target sequence (P05866 whole entry, looked up): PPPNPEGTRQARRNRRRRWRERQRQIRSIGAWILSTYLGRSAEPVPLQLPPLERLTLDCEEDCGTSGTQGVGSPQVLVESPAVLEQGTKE
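Material: labelled RRE RNA duplex and labelled Rev peptide / Buffer or medium: HEPES pH 7.5 salt buffer with EDTA / Compound dosing: single point, 8 µM final nominal compound concentration / Benchmarks: DMSO low control, neomycin B high control / Timing: 5 min preincubation and 15 min binding, 25 °C / Technique: FRET fluorescence readout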
CYP2C19 inhib: blocks human cytochrome P450 2C19. P33261. CYP2C19 Supersomes, luciferin-H EGE luminescence, 30 min. inhibition, % at 5 µM. 96,000 compounds, 21% hits. AID 778;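 active = CYP2C19 inhibition above a set limit at 5 µM in the primary screen, cut at about 50% in these data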
Cav32 inh: inhibitors of human Cav3.2 T-type calcium channel; Cav3.2-expressing cells, Fluo-4 calcium fluorescence FDSS; hits give low values; AID 449739; O95180; 100,000 compounds, 4% hits; B-score at 10 µM;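 active = single-dose well whose peak fluorescence ratio is a statistical outlier from its plate by either plate-standardised score or position-corrected B-score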
CYP2C9 activ: increases human cytochrome P450 2C9 activity; recombinant CYP2C9, luciferin-H conversion, luminescence; hits give high values; factor 1 = untreated enzyme, 0 = blocked; activation factor at 5 µM; 96,000 compounds, 1.4% hits;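 active = activation factor of 2 or more for CYP2C9 at a 5 µM dose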
Target sequence (P11712 whole entry, looked up): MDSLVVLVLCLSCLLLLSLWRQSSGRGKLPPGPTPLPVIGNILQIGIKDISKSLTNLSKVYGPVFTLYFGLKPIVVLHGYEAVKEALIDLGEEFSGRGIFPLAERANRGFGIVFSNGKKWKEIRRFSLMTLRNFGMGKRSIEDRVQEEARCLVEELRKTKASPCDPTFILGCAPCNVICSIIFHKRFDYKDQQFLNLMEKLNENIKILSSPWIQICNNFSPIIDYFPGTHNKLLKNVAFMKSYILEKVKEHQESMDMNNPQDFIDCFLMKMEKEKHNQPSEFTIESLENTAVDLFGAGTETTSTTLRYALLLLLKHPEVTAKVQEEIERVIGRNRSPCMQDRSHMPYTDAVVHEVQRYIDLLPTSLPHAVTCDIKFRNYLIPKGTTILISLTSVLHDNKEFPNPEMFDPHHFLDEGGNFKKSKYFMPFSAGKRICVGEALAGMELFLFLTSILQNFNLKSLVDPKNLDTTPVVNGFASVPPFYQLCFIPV
CYP2C9 inhib: blocks human cytochrome P450 2C9 | AID 777 | CYP2C9 Supersomes, luciferin-H conversion, luminescence | 96,000 compounds, 20% hits | inhibition, % at 5 µM | P11712;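 active = blocking of liver enzyme CYP2C9 beyond about 50% at 5 µM, limit read from the data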
CYP2C19 act: increases human CYP2C19 enzyme activity. 96,000 tested, under 10 active. AID 1025. P33261. recombinant CYP2C19, luciferin-H EGE luminescence; hits give high values; 0 = fully inhibited enzyme, 1 = untreated enzyme. activation factor at 5 µM;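 active = activation factor of at least 2 at 5 µM in the primary screen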
Hits are given with their value; n = inactive; x = no result shown; [ ] = remark or other dose.

SMILES	HIV Rev-RRE inh	CYP2C19 inhib	Cav32 inh	CYP2C9 activ	CYP2C9 inhib	CYP2C19 act
CCN=C1SC(C(=O)Nc2ccc(Cl)c(Cl)c2)CC(=O)N1CC (configuration not stated)	x	n	n	n	n	n
O=C(Nc1nccs1)C1CCCN(S(=O)(=O)c2cccc3cccnc23)C1 (configuration not stated)	n	n	n	n	n	n
COc1cc(S(=O)(=O)NC2CCCCC2)ccc1F	n	85	n	2.1	n	n
CCCCCCc1cc2cc(C(=O)NCc3ccccc3)c(=N)oc2cc1O	104.1[fluorescence artefact?]	x	n	x	x	x
COCCNC(=O)CN(CCc1ccccc1)S(=O)(=O)c1ccc(OC)cc1	n	60	n	n	n	n
COc1nc(N(C)C)nc(N(OC)S(=O)(=O)c2ccccc2Cl)n1	x	89.5	n	n	72.4	n
CCC(C)NC(=O)c1ccccc1NC(=O)CN(c1ccc(OC)cc1)S(C)(=O)=O (configuration not stated)	n	72.3	n	n	97.9	n
COC(=O)c1cc2ccsc2n1Cc1nc(-c2ccc(OC)cc2)oc1C	n	n	n	n	59	n
CC(C)(C)Cc1nc(-c2ccc(Cl)cc2)no1	n	n	n	n	n	n
CC(C)c1ccc(C2C3CSCC=C3C(C#N)=C(N)C2(C#N)C#N)cc1 (configuration not stated)	n	67	n	n	100	n
CCC(=O)NC1=C(NC(C)c2ccccc2)C(=O)c2ccccc2C1=O (configuration not stated)	n	n	n	n	52	n
CCOC(=O)Cc1csc(NC(=O)CSc2nnnn2-c2ccc(C)cc2C)n1	n	x	n	x	x	x
Cc1cc2oc(=O)cc(CN3CCN(S(=O)(=O)c4ccc5c(c4)OCCO5)CC3)c2cc1C	x	58	n	n	84	n
O=C(Nc1ccccc1)c1cccc(N2CCCC2=O)c1	n	n	n	n	n	n
O=C(COc1cc(Cl)ccc1Cl)Nc1nnc(CC(=O)N2CCOCC2)s1	n	n	n	n	n	n
C=C(C)COc1ccc(-c2[nH]ncc2-c2ccc(OC)c(OC)c2)c(O)c1	n	n	n	n	n	n
CCCCC(=O)Nc1ccc(NC(=O)CC)cc1OC	n	n	x	n	n	n
Cn1nc(-c2ccc(C(=O)Nc3cccnc3)cc2)c2ccccc2c1=O	n	58	n	n	53	n
Cc1[nH]c2c(C)cccc2c(=O)c1Br	x	n	n	n	n	n
CC(C)CCNC(=O)CCS(=O)(=O)c1cccc2nonc12	x	55	n	n	n	n
Cn1nnnc1SCC(=O)Nc1ccccc1Cc1ccccc1	n	55	n	n	58	n
O=S(=O)(c1ccccc1)N1CCN(CC(O)COc2ccc3c(c2)CCC3)CC1 (configuration not stated)	n	n	n	n	n	n
COC(=O)c1ccc2ccccc2n1	x	x	n	x	x	x
O=C(CCCc1c[nH]c2ccccc12)N1CCCCCC1	n	97.7	n	n	n	n
Cc1cc(N)n2ncc(-c3cccc(Br)c3)c2n1	n	n	n	n	72	n
SMILES	HIV Rev-RRE inh	CYP2C19 inhib	Cav32 inh	CYP2C9 activ	CYP2C9 inhib	CYP2C19 act
COc1ccc2[nH]c(=O)c(CN(C(=O)c3cccnc3)c3ccccc3)cc2c1	n	n	n	n	n	n
CCn1c(SCC(=O)c2ccc(OC)cc2)nnc1C1CC1	n	54.9	n	n	n	n
CSc1nnc2c3c4c(sc3c(=O)n(-c3ccccc3)n12)CC(C)(C)OC4	n	n	n	n	n	n
COc1ccc(NCC(=O)Nc2ccc(Cl)cc2C)c(OC)c1	n	93	n	n	99	n
CS(=O)(=O)Nc1ccc(C(=O)NC2CCCC2)cc1	n	n	n	n	n	n
Cc1ccc(C(=O)Nc2ccc(OCc3ccccc3)cc2)cc1[N+](=O)[O-]	n	n	n	n	n	n
COc1ccc(NC(=O)CSc2nnc(Cc3cccn3C)n2-c2ccc(OC)cc2)cc1	x	n	-8.1	n	59	n
CCN1CCc2nc(SCC(=O)Nc3ccc(OC)cc3)c(C#N)cc2C1	x	n	n	n	73	n
CCn1c(SC)nnc1-c1ccc(S(=O)(=O)N2CCCCC2)cc1	n	x	n	x	x	x
Clc1cc(CSc2ccccc2)nc(-c2ccccc2)n1	n	n	n	n	53	n
CC1CC(C)CN(c2ncc3c(n2)CC(c2ccc(Cl)cc2)CC3=O)C1 (configuration not stated)	n	n	n	n	78	n
CCOc1ccc(CC(C(N)=O)C(N)=O)cc1CN(C)C	n	n	n	n	n	n
O=C(O)c1nc(N2CCCC2)ncc1Cl	n	n	n	n	n	n
Cc1cc(NC(=O)CSc2nc3ccccc3c(=O)n2CCCC(=O)NCc2ccccc2)n[nH]1	n	87	n	n	78	n
CCc1ccc2c(c1)cc(CN(C(=S)Nc1ccccc1)C1CC1)c1nnnn12	n	n	n	n	n	n
O=C(CCCn1c(=O)[nH]c2cc(Cl)ccc2c1=O)NCCCN1CCCC1	n	n	x	n	69	n
CCC1CCCCN1Cc1nc2c(c(=O)n(C)c(=O)n2C)n1Cc1cccc2ccccc12 (configuration not stated)	x	n	n	n	n	n
O=C(NCCOc1ccccc1)c1cc2ccccc2o1	n	n	n	n	n	n
CCCCCCSc1nc(O)c(C2OC(=O)c3c2ccc(OC)c3OC)c(=O)n1-c1ccccc1 (configuration not stated)	n	n	n	n	n	n
Cc1noc(C)c1COC(=O)c1ccc(S(=O)(=O)NCc2ccco2)cc1	n	72.3	x	n	99.6	n
O=C1CC(N2CCN(Cc3ccc4c(c3)OCO4)CC2)C(=O)N1CCc1ccccc1 (configuration not stated)	x	n	n	n	n	n
O=C1Cc2ccccc2C(c2ccc(Br)cc2)N1 (configuration not stated)	n	100	n	n	71	n
CCOc1c(Cl)cc(CNCC(C)C)cc1OC	n	71	n	n	n	n
Cc1onc(-c2c(F)cccc2Cl)c1C(=O)Nc1cccc2nsnc12	n	n	n	n	54.4	n
Cc1cccc2c1N1C(=O)c3c(C(=O)O)cccc3C1CC2C (configuration not stated)	n	x	n	x	x	x
COc1ccc(-c2nc(Cc3ccc(Cl)cc3)no2)cc1OC	n	n	n	n	n	n
Cc1ccccc1CSCC(=O)c1c(N)n(CC(C)C)c(=O)n(C)c1=O	n	n	n	n	n	n
Brc1nnc2n1-c1ccccc1Sc1ccccc1-2	n	x	n	x	x	x
CCn1c(SCc2c(F)cccc2Cl)nnc1-c1ccco1	n	61	n	n	n	n
CCc1nnc(NC(=O)CSc2nc(C3CCCCC3)nc3ccccc23)s1	n	n	n	n	n	n

Screening data from PubChem.
